Rows were chosen to be rich in hits. Some 5.8% of all compounds tested hit in one or more screens of this group.
Pf Dd2 inh: P. falciparum Dd2 growth inhibitors, primary screen, SYBR Green fluorescence, single dose replicates | 72 h; active compounds read low | activity change, % at 10 µM | 94,000 compounds, 2.3% hits; in the data active = activity change below about -80%
IDH1 mut inh: inhibitors of IDH1 R132H reductase, primary screen, biochemical, plate reader, single point | AID 624101, 2012 | diaphorase/resazurin fluorescence, 60 min | 70,000 compounds, 0.18% hits | inhibition, % at 10 µM; in the data active = inhibition above about 34%;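 note: 0% = DMSO and 100% = no enzyme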
Target sequence (O75874 whole entry R132H): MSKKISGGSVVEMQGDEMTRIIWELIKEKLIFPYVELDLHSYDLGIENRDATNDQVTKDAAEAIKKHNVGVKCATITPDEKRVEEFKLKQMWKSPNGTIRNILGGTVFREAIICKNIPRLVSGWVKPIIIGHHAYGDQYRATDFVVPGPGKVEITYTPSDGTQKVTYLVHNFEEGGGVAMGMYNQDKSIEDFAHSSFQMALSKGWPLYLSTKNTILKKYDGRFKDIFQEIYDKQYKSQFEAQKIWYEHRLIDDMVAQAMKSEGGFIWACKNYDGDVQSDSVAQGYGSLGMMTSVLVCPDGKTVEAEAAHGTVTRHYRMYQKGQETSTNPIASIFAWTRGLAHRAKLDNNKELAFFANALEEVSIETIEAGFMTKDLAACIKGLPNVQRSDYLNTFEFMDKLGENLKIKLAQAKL
T cruzi growth: T. cruzi intracellular proliferation inhibitors, primary screen, cell-based, beta-gal Tulahuen parasites, NIH3T3 host, luminescence. T. cruzi beta-gal in NIH3T3, GalScreen luminescence, 90 h. 77,000 compounds, 5.9% hits. inhibition, % at 8.34 µM. AID 624255, 2012;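 active = mean inhibition above about 93%, with at least 55% of replicates each passing it, limit read from the data, passing the limit was not always enough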
KDM4C inh: inhibitors of GASC-1 (KDM4C) histone demethylase, primary screen, biochemical, single concentration HTS. Lysine-specific demethylase 4C (Homo sapiens), Q9H3R0. GST-KDM4C 2-372, H3K9me3 peptide, LANCE TR-FRET. inhibition, % at 12.5 µM. 96,000 compounds, 0.15% hits. AID 720574, 2013;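 active = mean replicate inhibition above about 25%, with at least 55% of replicates also reaching it, limit read from the data, passing the limit was not always enough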
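Compound: one test concentration per compound; Material: GST-GASC-1 enzyme fragment 2-372; Amount: GASC-1 enzyme at 10 nM final in reaction; Also added: H3K9me3 peptide substrate, Fe(II), 2-oxoglutarate; Technique: LANCE TR-FRET; Times: 30 min demethylation and 1 h detection at room temperature.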
The depositor's hits bear a star; u = inconclusive; x = no result shown; ! = a repeat was not active.

SMILES	Pf Dd2 inh	IDH1 mut inh	T cruzi growth	KDM4C inh
C[C@@H]1CCCCO[C@H](CN(C)S(=O)(=O)c2ccc(Cl)cc2)[C@@H](C)CN([C@H](C)CO)C(=O)c2cc(NS(=O)(=O)c3ccc(Cl)cc3)ccc2O1	-15	3	32	0
c1cncc(-c2ccc(C3[C@@H]4CN(Cc5nccs5)C[C@H]3N4)cc2)c1 (some centres undefined)	-88*!	x	x	2
C/C=C/c1ccc(C2[C@H]3CNC[C@@H]2N3Cc2cc(F)ccc2F)cc1 (some centres undefined)	-84*!	x	x	3
C[C@H]1CN([C@@H](C)CO)C(=O)c2cc(NS(=O)(=O)c3ccc(Cl)cc3)ccc2O[C@@H]1CN(C)Cc1ccc(C(=O)Nc2ccccc2N)cc1	-43	x	86	-3
Cc1noc(C)c1S(=O)(=O)Nc1ccc2c(c1)C(=O)N([C@H](C)CO)C[C@H](C)[C@H](CN(C)Cc1ccc(C(=O)Nc3ccccc3N)cc1)OCCCC[C@@H](C)O2	-86*	x	x	21
COc1ccccc1C#Cc1ccc([C@@H]2[C@@H](C#N)N(C(=O)C3CCCC3)[C@H]2CO)cc1	-88*	x	x	-1
CCCC#Cc1ccc2c(c1)O[C@@H](CN(C)C(=O)CC1CC1)[C@@H](C)CN([C@@H](C)CO)S2(=O)=O	-31	-3	57	-1
COc1ccc(C#Cc2ccc([C@@H]3[C@@H](CO)N4C(=O)CN(C(=O)c5ccccc5)C[C@H]34)cc2)cc1	-87*	x	x	-5
COc1ccc2c3c([nH]c2c1)[C@@H](CO)N(Cc1nccs1)CC31CCN(Cc2nccs2)CC1	-90*	x	x	-2
CNC(=O)CN(c1cc(Cl)c(Cl)cc1Cl)S(C)(=O)=O	x	0	x	x
C[C@@H]1CN([C@@H](C)CO)C(=O)c2cccc(NC(=O)CCCCCC(=O)Nc3ccccc3N)c2O[C@@H]1CN(C)S(=O)(=O)c1ccccc1	-90*	x	x	0
CO[C@H]1CN(C)C(=O)c2cc(NC(=O)c3ccc(-c4ccccc4)cc3)ccc2OC[C@H](C)NC[C@H]1C	-92*	0	x	x
CC(C)NC(=O)N(C)C[C@H]1OCCCC[C@H](C)Oc2ccc(NC(=O)c3ccncc3)cc2C(=O)N([C@@H](C)CO)C[C@H]1C	11	13	41	-2
C[C@H](CO)N1C[C@H](C)[C@@H](CN(C)Cc2ccccc2)Oc2cc(Br)ccc2S1(=O)=O	-21	0	104	3
CCCN1C[C@@H](C)[C@H](OC)CN(C)C(=O)c2cc(NS(=O)(=O)c3ccccc3)ccc2OC[C@@H]1C	-5	0	-12	3
COc1ccc(S(=O)(=O)N(C)C[C@H]2OCCCC[C@@H](C)Oc3ccc(NC(=O)Nc4ccc(F)cc4)cc3C(=O)N([C@H](C)CO)C[C@H]2C)cc1	-80	-2	u	-3
C[C@@H]1CCCCO[C@H](CN(C)Cc2ccc(C(=O)Nc3ccccc3N)cc2)[C@@H](C)CN([C@H](C)CO)C(=O)c2cc(NS(=O)(=O)c3cccs3)ccc2O1	-87*	0	53	-1
COc1ccccc1-c1ccc2c(c1)O[C@H](CN(C)Cc1ccc3c(c1)OCO3)[C@@H](C)CN([C@H](C)CO)S2(=O)=O	-84*	-3	x	1
COc1ccc(S(=O)(=O)Nc2ccc3c(c2)C(=O)N([C@@H](C)CO)C[C@H](C)[C@H](CN(C)C(=O)Nc2ccc(C(F)(F)F)cc2)OCCCC[C@@H](C)O3)cc1	-84*	x	60	2
O=C(Nc1cccc(F)c1)N1C[C@@H]2N[C@H](C1)C2c1ccc(-c2cccnc2)cc1 (some centres undefined)	-51	x	x	0
Cc1ccc(-c2cnc3c(c2)C(=O)N([C@@H](C)CO)C[C@H](C)[C@H](CN(C)S(C)(=O)=O)O3)cc1	-2	5	x	0
COc1ccc2[nH]c3c(OC)ncnc3c2c1	x	-2	x	x
CCCN(C)C[C@H]1OCCCC[C@@H](C)Oc2ccc(NC(=O)Cc3ccccc3)cc2C(=O)N([C@@H](C)CO)C[C@H]1C	-86*	-2	23	-1
COc1ccc(CN(C)C[C@@H]2OCCCC[C@@H](C)Oc3ccc(NC(=O)Nc4cccc5ccccc45)cc3C(=O)N([C@@H](C)CO)C[C@H]2C)cc1	-59	0	79	14
CSc1ccccc1NC(=O)Cn1ccc([N+](=O)[O-])n1	x	0	x	x
SMILES	Pf Dd2 inh	IDH1 mut inh	T cruzi growth	KDM4C inh
C[C@@H]1CN([C@@H](C)CO)C(=O)c2cccc(NC(=O)Nc3ccccc3)c2O[C@@H]1CN(C)C(=O)Nc1ccccc1	-91*	x	59	0
COc1ccc(NC(=O)N2CCC3(CC2)CN(C(=O)C2CCC2)[C@@H](CO)c2c3c3ccc(OC)cc3n2C)cc1	-93*	x	x	0
C[C@@H]1CCCCO[C@@H](CN(C)Cc2ccc(Cl)c(Cl)c2)[C@H](C)CN([C@H](C)CO)C(=O)c2cc(NS(=O)(=O)c3ccc(F)cc3)ccc2O1	-84*	x	87	1
N#Cc1c(NC(=O)COc2ccc(C(=O)NC3CCCCC3)cc2)sc2c1CCC2	x	0	x	x
CCC(=O)N(C)C[C@@H]1Oc2cc(C#CCC3CCCC3)ccc2S(=O)(=O)N([C@H](C)CO)C[C@H]1C	-64	0	94	-2
Cc1nn(C)c(C)c1NC(=O)CSc1nnc(-c2cccc(Br)c2)n1-c1ccccc1	x	0	x	x
COc1ccc2c3c([nH]c2c1)[C@@H](CO)N(C(=O)c1ccccn1)CC31CN(C(=O)C2CCCCC2)C1	2	x	x	x
Cc1noc(C)c1S(=O)(=O)Nc1ccc2c(c1)C(=O)N([C@H](C)CO)C[C@@H](C)[C@@H](CN(C)C(=O)Nc1ccc(F)cc1)OCCCC[C@@H](C)O2	-85*	x	81	1
C[C@H](CO)N1C[C@H](C)[C@H](CN(C)C(=O)Nc2cccc3ccccc23)OCCCC[C@H](C)Oc2ccc(NC(=O)Cc3ccccc3)cc2C1=O	-82*	x	42	-3
C[C@@H]1CCCCO[C@H](CN(C)Cc2ccc(C(F)(F)F)cc2)[C@@H](C)CN([C@@H](C)CO)C(=O)c2cc(NC(=O)c3ccccc3)ccc2O1	-86*	2	68	-2
C[C@@H]1CCCCO[C@H](CN(C)S(=O)(=O)c2ccc(F)cc2)[C@@H](C)CN([C@@H](C)CO)C(=O)c2cc(NC(=O)C3CCCCC3)ccc2O1	-75	3	75	-1
C[C@@H]1CCCCO[C@@H](CN(C)Cc2ccc(C(F)(F)F)cc2)[C@@H](C)CN([C@H](C)CO)C(=O)c2cc(NC(=O)Cc3ccccc3)ccc2O1	1	x	89	1
C[C@H](CO)N1C[C@H](C)[C@@H](CN(C)C(=O)Nc2cccc3ccccc23)Oc2ccc(NC(=O)Nc3ccc4c(c3)OCO4)cc2CC1=O	-82*	0	-10	0
CCCN(C)C[C@H]1OCCCC[C@@H](C)Oc2ccc(NC(=O)c3ccncc3)cc2C(=O)N([C@@H](C)CO)C[C@H]1C	-88*	x	52	-1
Cc1ccc(S(=O)(=O)N(C)C[C@@H]2OCc3ccccc3-c3c(n(C)c4ccccc34)C(=O)N([C@@H](C)CO)C[C@H]2C)cc1	-81*	x	75	3
C[C@H]1CN([C@@H](C)CO)C(=O)c2cc(NC(=O)c3ccncc3)ccc2O[C@@H]1CN(C)Cc1ccc(C(F)(F)F)cc1	7	2	75	0
Cc1ccc(S(=O)(=O)Nc2ccc3c(c2)C(=O)N([C@@H](C)CO)C[C@@H](C)[C@@H](CN(C)S(=O)(=O)c2ccc(Cl)cc2)OCCCC[C@@H](C)O3)cc1	-69	x	47	1
Cc1noc(C)c1S(=O)(=O)Nc1ccc2c(c1)C(=O)N([C@@H](C)CO)C[C@@H](C)[C@@H](CN(C)C(=O)Nc1cccc3ccccc13)OCCCC[C@H](C)O2	-87*	x	73	0
O=C(c1ccc2c(c1)OCO2)N1CC(=O)N2[C@H](CO)[C@H](c3ccc(C#Cc4ccccc4)cc3)[C@H]2C1	-82*	x	x	-3
